Measured values reported in ChEMBL document CHEMBL1153441 (J Med Chem, 2009).

Key:
[1] = biological target: T1, 5-hydroxytryptamine receptor 7 (Homo sapiens, UniProt P34969); assay: Displacement of [3H]LSD from human recombinant 5HT7 receptor expressed in CHOK1 cells; type: cell-based, CHO-K1
Method in brief: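 Transfected CHO-K1 membranes in 50 mM Tris-HCl, 10 mM MgSO4, 0.5 mM EDTA, pH 7.4, incubated 120 min at 27 °C with 3 nM [3H]LSD; nonspecific binding with 25 µM clozapine. Ligands screened at 1 µM, then six-concentration curves if displacement over 55%.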

[2] = biological target: T2, 5-hydroxytryptamine receptor 1A (Homo sapiens, UniProt P08908); assay: Displacement of [3H]8-OH-DPAT from human recombinant 5HT1A receptor expressed in HEK293 cells; type: cell-based
T2 sequence (P08908 whole entry): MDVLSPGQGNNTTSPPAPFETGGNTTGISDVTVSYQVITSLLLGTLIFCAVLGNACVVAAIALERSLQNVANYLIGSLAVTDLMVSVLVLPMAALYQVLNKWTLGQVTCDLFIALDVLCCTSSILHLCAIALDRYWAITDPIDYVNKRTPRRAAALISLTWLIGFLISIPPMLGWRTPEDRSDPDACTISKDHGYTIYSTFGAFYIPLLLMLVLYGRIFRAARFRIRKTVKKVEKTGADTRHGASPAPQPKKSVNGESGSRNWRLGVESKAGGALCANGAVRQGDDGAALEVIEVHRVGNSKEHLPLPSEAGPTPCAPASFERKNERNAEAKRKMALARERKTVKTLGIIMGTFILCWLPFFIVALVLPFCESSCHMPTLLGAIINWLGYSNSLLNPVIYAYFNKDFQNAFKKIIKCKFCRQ
Method in brief: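 Membranes from HEK-293 cells expressing human 5-HT1A receptor were incubated in the dark with 4.9 nM [3H]-8-OH-DPAT for 120 min at 37 °C in 50 mM Tris-HCl, 5 mM MgSO4, pH 7.4. Nonspecific binding was taken with 10 µM 5-HT. Filters were presoaked in 0.5% PEI, and bound radioactivity was counted by scintillation. Compounds were screened at 1 µM, then given six-point curves; Ki was derived by Cheng-Prusoff. Triplicates, 2-4 experiments.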

[3] = biological target: T1, 5-hydroxytryptamine receptor 7; assay: Agonist activity at human recombinant 5HT7 receptor expressed in CHOK1 cells assessed as increase in cAMP levels by HTRF assay; type: functional, cell-based, CHO-K1
[4] = biological target: T1, 5-hydroxytryptamine receptor 7; assay: Agonist activity at human recombinant 5HT7 receptor expressed in CHOK1 cells assessed as increase in cAMP levels by HTRF assay relative to serotonin; type: functional, cell-based; details: CHO-K1
[5] = biological target: T1, 5-hydroxytryptamine receptor 7; assay: Antagonist activity at human recombinant 5HT7 receptor expressed in CHOK1 cells assessed as inhibition of serotonon-induced increase in cAMP levels by HTRF assay; type: functional, cell-based; details: CHO-K1
Homo sapiens = organism: Homo sapiens; assay: Selectivity for human recombinant 5HT7 receptor over human recombinant 5HT1A receptor
[6] = biological target: T3, 5-hydroxytryptamine receptor 1A (Homo sapiens) (UniProt P08908); assay: Displacement of [3H]8-OH-DPAT from human recombinant 5HT1A receptor expressed in HEK293 cells at 1 uM; type: cell-based
T3 sequence (whole entry): T2 sequence (P08908 whole entry)
Method in brief: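 Membranes from transfected HEK-293 cells in 50 mM Tris-HCl, 5 mM MgSO4, pH 7.4, incubated in the dark 120 min at 37 °C with 4.9 nM [3H]8-OH-DPAT and 1 µM ligand (hydrochloride salt), triplicate. Nonspecific binding with 10 µM 5-HT. Filtration on 0.5% PEI-soaked filters, ice-cold Tris washes, scintillation counting; percent displacement.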

[7] = biological target: T1, 5-hydroxytryptamine receptor 7; assay: Antagonist activity at human recombinant 5HT7 receptor expressed in CHOK1 cells assessed as inhibition of serotonon-induced increase in cAMP levels by HTRF assay relative to untreated control; type: functional, cell-based, CHO-K1

T1 sequence (P34969 whole entry): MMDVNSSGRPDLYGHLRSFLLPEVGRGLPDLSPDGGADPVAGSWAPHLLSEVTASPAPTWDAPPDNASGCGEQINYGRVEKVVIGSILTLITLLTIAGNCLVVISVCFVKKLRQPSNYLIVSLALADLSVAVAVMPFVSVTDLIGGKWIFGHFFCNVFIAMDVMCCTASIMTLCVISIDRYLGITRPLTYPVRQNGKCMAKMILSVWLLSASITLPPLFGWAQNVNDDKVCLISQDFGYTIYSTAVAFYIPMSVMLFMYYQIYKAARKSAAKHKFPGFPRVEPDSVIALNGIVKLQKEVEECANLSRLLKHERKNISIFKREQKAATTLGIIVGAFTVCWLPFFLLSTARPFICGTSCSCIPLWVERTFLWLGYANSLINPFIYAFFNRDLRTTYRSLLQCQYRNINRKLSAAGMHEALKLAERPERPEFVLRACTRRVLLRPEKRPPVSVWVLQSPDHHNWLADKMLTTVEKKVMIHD

Structure (SMILES) | Ki [1] [µM] | Ki [2] [µM] | also measured
O=C1Cc2ccccc2N1CCCCN1CCC(c2ccccc2)CC1 | 0.16 | > 1 | 
O=C1Cc2ccccc2N1C/C=C/CN1CCN(c2cccc3ccccc23)CC1 | 0.069 | 0.039 | 
O=C1Cc2ccccc2N1CCCCN1CCN(c2ccccc2)CC1 | 0.074 | 0.124 | 
O=C1Cc2ccccc2N1Cc1ccc(CN2CCN(c3cccc4ccccc34)CC2)cc1 | > 1 | 0.181 | 
COc1ccccc1N1CCN(CCCCN2Cc3ccccc3C2=O)CC1 | 0.158 | > 1 | 
O=C1Cc2ccccc2N1CCCCCN1CCN(c2cccc3ccccc23)CC1 | 0.069 | 0.016 | 
O=C1Cc2ccccc2N1CCCCN1CCCC(c2ccccc2)C1 (stereo not drawn) | 0.193 | > 1 | 
O=C1Cc2ccccc2N1Cc1cccc(CN2CCN(c3cccc4ccccc34)CC2)c1 | > 1 | > 1 | 
O=C1Cc2ccccc2N1CCCCN1CCN(c2cccc3ccccc23)CC1 | 0.047 | 0.022 | 
O=C1Cc2ccccc2N1CCCCCN1CCN(c2cccc3[nH]cnc23)CC1 | 0.068 | 0.0181 | 
O=C1c2ccccc2CN1CCCCCN1CCN(c2ccccc2)CC1 | 0.203 | > 1 | 
COc1ccccc1N1CCN(CCCCN2C(=O)Cc3ccccc32)CC1 | 0.032 | > 1 | 
O=C1c2ccccc2CN1CCCCN1CCN(c2ccccc2)CC1 | > 1 | 0.36 | 
O=C1Cc2ccccc2N1CCCCN1CCc2ccccc2C1 | 0.007 | 0.219 | EC50 [3]: 0.31 µM; Activity ([3]; CHO-K1): Dose-dependent effect; Activity [4]: 40%; Activity [5]: Dose-dependent effect; Ratio Ki (Homo sapiens): 31
COc1ccccc1N1CCN(CCCCCN2C(=O)Cc3ccccc32)CC1 | 0.063 | > 1 | 
O=C1Cc2ccccc2N1CCN1CCc2ccccc2C1 | 0.35 | > 1 | 
O=C1c2cccc3cccc(c23)N1CCCCCN1CCN(c2ccccc2)CC1 [UCM-5600] | 0.089 |  | Activity [6]: 92%
O=C1Cc2ccccc2N1CCCCCN1CCN(c2ccccc2)CC1 | 0.063 | > 1 | 
O=C1Cc2ccccc2N1CC#CCN1CCN(c2cccc3ccccc23)CC1 | > 1 | 0.026 | 
O=C1Cc2ccccc2N1C/C=C\CN1CCN(c2cccc3ccccc23)CC1 | 0.25 | 0.0115 | 
O=C1Cc2ccccc2N1CCCN1CCc2ccccc2C1 | 0.105 | > 1 | 
CN1C[C@@H](NS(=O)(=O)N(C)C)C[C@@H]2c3cccc4c3c(cn4C)C[C@H]21 [MESULERGINE] |  |  | IC50 [7]: 0.12 µM
